Molecules are shown by their SMILES. Out of some 320,000 compounds screened, about 380 (0.12%) were called active.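 Rule for the calls: active = percent inhibition above the cutoff of mean plus 3 SD of all tested compounds, set per screening campaign (cut at about 20% in these data); inactive = the rest.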 For the sample, actives were picked, then their nearest neighbours and some compounds at random.

Chain of Photoreceptor-specific nuclear receptor (Homo sapiens) (Q9Y5X4 whole entry, looked up): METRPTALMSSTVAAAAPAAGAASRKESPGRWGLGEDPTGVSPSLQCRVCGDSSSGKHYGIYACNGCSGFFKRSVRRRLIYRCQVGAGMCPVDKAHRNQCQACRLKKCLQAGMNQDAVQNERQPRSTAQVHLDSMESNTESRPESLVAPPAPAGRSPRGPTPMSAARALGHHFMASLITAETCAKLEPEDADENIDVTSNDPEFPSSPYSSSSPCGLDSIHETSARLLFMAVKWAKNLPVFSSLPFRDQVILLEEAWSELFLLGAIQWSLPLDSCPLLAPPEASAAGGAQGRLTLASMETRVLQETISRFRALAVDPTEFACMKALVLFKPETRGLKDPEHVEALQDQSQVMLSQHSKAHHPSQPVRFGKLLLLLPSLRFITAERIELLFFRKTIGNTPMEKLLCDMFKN

This assay has as its target Photoreceptor-specific nuclear receptor (Homo sapiens) (UniProt Q9Y5X4). Kind of assay: disruption of NR2E3 corepressor interaction – biochemical, TR-FRET, GST-NR2E3, biotin-RetCOR, NR2E3 agonist project, primary screen (AID 2300).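 Note: 0% = DMSO wells and 100% = biotin wells as full block of FRET.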 Particulars: 1536-well, at 4.78 µM, hits give high values. In outline: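 Format: 1536-well format; test system: GST-NR2E3 and biotin-RetCOR proteins; read-out basis: percent inhibition of TR-FRET ratio; timing: 5 h incubation at 4 °C; detection: time-resolved FRET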
Consider `O=C(COC(=O)c1ccc(F)cc1F)Nc1ncccn1`, for which the inhibition of corepressor binding was 8.41% (inactive). With `Cc1ccc(Sc2ccncc2S(N)(=O)=O)cc1` the figure was 0.79% (inactive); with `Cc1ccccc1C(CC(=O)c1cccs1)C(C#N)C#N` (stereo not given), 3.7% (inactive). With `O=C(COC(=O)CNS(=O)(=O)c1ccc(F)c(F)c1F)NC1CCCC1` the figure was 1.54% (inactive); with `CCOC(=O)c1ccc(N=C2SC(C(=O)NC)CC(=O)N2CCc2ccccc2)cc1` (stereo not given), -2.67% (inactive).

With `O=C(CCc1ccc(S(=O)(=O)N2CCOCC2)cc1)Nc1ccc2ccccc2c1`, the inhibition of corepressor binding was 0.61% (inactive).

For the compound `CCCOC(=O)c1c(NC(=O)c2cnn3c2NC(c2ccccc2)CC3C(F)(F)F)sc2c1CCCC2` (stereo not given), the inhibition of corepressor binding was 0.87% (inactive). With `Cc1ccc(N2C(=O)C(CC(=O)Nc3cccc(F)c3)N(CCc3ccncc3)C2=O)cc1` (stereo not given) the figure was -1.41% (inactive).

Regarding `NNC(=O)CSc1nnc(-c2ccccc2)n1-c1ccccc1`, the inhibition of corepressor binding is 3.63% (inactive). With `COc1cc(OC)c(C(=O)N2CCCC2)cc1OC` the figure was 2.23% (inactive); with `CC(=O)N1CCSc2ccc(S(=O)(=O)N3CCC(C)CC3)cc21`, -0.82% (inactive); with `COc1ccc(C2c3[nH]c4ccccc4c3CCN2CCCn2cccn2)cc1C` (stereo not given), 1.77% (inactive). Next, `Cc1ccc(NC(=O)C2(N3CCC3=O)CCCCC2)cc1`: 3.49% (inactive); `O=C(Nc1cc(S(=O)(=O)N2CCOCC2)ccc1Cl)c1cc(=O)c2ccccc2o1`: 1.24% (inactive); `C=CCNC(=O)CSc1nc2sc(C)c(C)c2c(=O)[nH]1`: -1.07% (inactive). As to `O=[N+]([O-])c1ccc(NC(=S)N2CCN(c3ccccn3)CC2)cc1`, the inhibition of corepressor binding was 4% (inactive). With `COCCNC(=O)Nc1ccc2nc(-c3ccco3)c(-c3ccco3)nc2c1` the figure was 30.4% (active); with `CC(C)C[C@@H](N)c1nnc(SCC(=O)c2ccc(Cl)cc2)o1`, -0.27% (inactive). As for `O=C1C(=O)N(CCN2CCOCC2)C(c2ccccn2)/C1=C(/O)c1ccc(Cl)cc1` (stereo not given), the inhibition of corepressor binding was -1.05% (inactive). On to `C=C1c2c(Cl)ccc(O)c2C(O)=C2C(=O)[C@]3(O)C(O)=C(C(N)=O)C(=O)[C@@H](N(C)C)[C@@H]3[C@@H](O)C12` (stereo not given in full), for which the inhibition of corepressor binding was 3.15% (inactive).

In the case of `Cc1ccn2c(c1)nc(=O)c1cc(S(=O)(=O)N3CCC(C)CC3)ccc12`, the inhibition of corepressor binding is 2.72% (inactive).

As to `O=C(CCCCO)c1ccc(O)c(Cl)c1`, the inhibition of corepressor binding was -2.2% (inactive). Turning to `CCC(CC)C(=O)Nc1c2c(nn1-c1ccc(C)cc1)CS(=O)(=O)C2`, the inhibition of corepressor binding is 0.73% (inactive).

Regarding `CC(NC(=O)c1ccc(S(=O)(=O)Nc2ccccc2)cc1)c1ccc(S(N)(=O)=O)cc1` (stereo not given), the inhibition of corepressor binding is 2.43% (inactive). With `Cc1ccc(-c2nc(CSCC(=O)NC3CCN(Cc4ccccc4)CC3)c(C)o2)cc1` the figure was 1.78% (inactive); with `Cc1cc(C)c(C)c(S(=O)(=O)N2CCN(C(=O)c3ccc4c(=O)n5c(nc4c3)CCC5)CC2)c1C`, -2.52% (inactive). With `Cc1nc(SCC(=O)NC2CCCC2)[nH]c(=O)c1C` the figure was -2.03% (inactive); with `CC1(C)C2CCC1(CS(=O)(=O)NCCc1c[nH]c3ccccc13)C(=O)C2` (stereo not given), -2.06% (inactive); with `Cc1ccc(CN2CCN(Cc3ccc(OCCO)cc3)CC2CCO)o1` (stereo not given), 3.85% (inactive). With `CCOc1ccc2nc(C(=O)N3CCCC(C)C3)sc2c1` (stereo not given) the figure was -1.62% (inactive); with `N#C/C(=C/c1ccc(Cl)cc1)NC(=O)c1ccccc1`, 0.97% (inactive). In the case of `O=S(=O)(Nc1n[nH]c(C(F)(F)F)n1)c1ccccc1`, the inhibition of corepressor binding was 6.01% (inactive). With `CSc1sc(C)cc1C1C(C#N)=C(N)N(c2cccnc2)C2=C1C(=O)CCC2` (stereo not given) the figure was 0.82% (inactive); with `Cc1cccc(NC(=O)c2sc3nc(N4CCOCC4)c4c(c3c2N)CCCC4)c1`, 27.8% (active). Next, `NC(=S)c1ccc(C(N)=S)o1`: 2.26% (inactive). With `O=C(C1=C(O)C(=O)N(Cc2ccccc2)C1c1ccco1)c1ccco1` (stereo not given) the figure was 13% (inactive); with `CN(C(=O)CN1C(=O)NC(C)(CCc2ccccc2)C1=O)c1ccccc1` (stereo not given), 3.26% (inactive); with `CCOc1ccccc1Nc1ccc(C(=O)O)cc1[N+](=O)[O-]`, 0.59% (inactive). Consider `O=C(c1ccc(Br)o1)N(c1ccccn1)C1CCCCC1`, for which the inhibition of corepressor binding is -1.56% (inactive). Next, `COc1cccc(N2C(=O)CN(Cc3ccccc3)C2=S)c1`: -3.57% (inactive). Next, `Cc1ccc(C(=O)N/C(=C/c2ccc(-c3cccc([N+](=O)[O-])c3)o2)C(=O)NCCCN(C)C)cc1`: -3.84% (inactive). With `COC(=O)C1(C)NC(c2ccccc2OC)C2C(=O)N(c3ccccc3)C(=O)C21` (stereo not given), the inhibition of corepressor binding was 1.42% (inactive). With `O=C(CNC(=O)c1ccc(Br)o1)NCC1CCCO1` (stereo not given) the figure was 1.48% (inactive). Next, `COc1ccc(C(C(=O)NC2CCCCC2)N(C(=O)CCl)c2ccccc2Cl)cc1` (stereo not given): 3.2% (inactive); `CCOc1ccc(NC(=O)N2CC=C(n3c(=O)[nH]c4ccccc43)CC2)cc1`: 1.76% (inactive); `CC(C)c1ccc(C2C(C(=O)c3ccco3)=C(O)C(=O)N2CC2CCCO2)cc1` (stereo not given): 22.2% (active). With `O=C(NNC(=O)C1CCC1)c1ccccc1` the figure was 3.19% (inactive); with `CCc1ccc(S(=O)(=O)Nc2cc3c(cc2N2CCCCC2)n(C)c(=O)c(=O)n3C)cc1`, -2.2% (inactive).

On to `COc1cc(C(=O)Nc2ncccc2C)ccc1OCC(=O)N1CCOCC1`, for which the inhibition of corepressor binding was 2.79% (inactive). With `C[C@H](NC(=O)c1nc[nH]c1C(=O)NCC(=O)OC(C)(C)C)c1ccccc1` the figure was -2.19% (inactive); with `FC(F)Oc1ccccc1NC(=S)Nc1cccc(Cl)c1Cl`, 3.12% (inactive). With `Cc1ccc(CN(N=Nc2nonc2N)c2nonc2N)c(C)c1` the figure was -0.3% (inactive); with `CC(C)CCNC(=O)C1CCCN(S(=O)(=O)c2ccc(F)cc2)C1` (stereo not given), 2.4% (inactive). With `Cc1ccc(CN2CCN(c3ccccc3Cl)CC2)o1` the figure was 0.07% (inactive). Consider `CC(=O)c1sc2nc(SCC(=O)N3CCCCC3)[nH]c(=O)c2c1C`, for which the inhibition of corepressor binding was 29.3% (active). With `CN(c1ccccc1)S(=O)(=O)c1cccc(NC(=O)Cc2ccc(Cl)cc2)c1` the figure was 4.43% (inactive).

Consider `O=c1[nH]c(CCl)nc2cc(-c3ccc(Cl)cc3)sc12`, for which the inhibition of corepressor binding was 1.58% (inactive). Next, `O=C(COc1coc(CN2CCN(c3ccccc3F)CC2)cc1=O)N1CCc2ccccc21`: -1.02% (inactive); `Cc1ccc(C(C)C)c(OCc2nnc(SCC(=O)Nc3nccs3)n2C)c1`: 2.5% (inactive). Next, `CCOc1cc(NC(=O)CCl)c(OCC)cc1NC(C)=O`: -2.07% (inactive); `C/C(=N/O)c1ccc(N2C(=O)C3C4C=CC(C3C2=O)C2C3C(=O)N(c5ccc(/C(C)=N/O)cc5)C(=O)C3C42)cc1` (stereo not given): -3.35% (inactive). With `CC(=O)COc1ccc2c(-c3ccccc3)cc(=O)oc2c1` the figure was 3.24% (inactive).

In the case of `CCN(CC)Cc1csc2ccc(Br)cc12`, the inhibition of corepressor binding is -3.8% (inactive). Next, `Cc1csc(Nc2ccc(Cl)cc2)[n+]1-c1ccc(Cl)cc1`: -0.2% (inactive). Next, `Cc1ccc(Nc2nc(Cl)c(C=O)s2)cc1`: 3.15% (inactive); `O=C(NCCO)C(=O)NCC(c1ccc2c(c1)OCO2)N1CCN(c2ccc(F)cc2)CC1` (stereo not given): -1.84% (inactive); `CC1(C)Cc2ccccc2-c2[nH]c(=S)[nH]c(=O)c21`: 49.1% (active). Next, `CCc1nn(CCCC(=O)NCc2ccc(C)cc2)c(=O)c2cc3occc3n12`: 1.62% (inactive). Take `COc1ccccc1C(C)NC(=O)Cc1ccsc1` (stereo not given): the inhibition of corepressor binding was 2.21% (inactive). With `O=c1cnnc(Nc2ccccc2F)[nH]1` the figure was 3.47% (inactive); with `Cn1cc(CN2CCCC(CO)C2)c(-c2ccc(Oc3ccccc3)cc2)n1` (stereo not given), -0.36% (inactive); with `CCOc1cc(C2/C(=C(/O)c3ccc(S(=O)(=O)N4CCCCC4)cc3)C(=O)C(=O)N2CCOC)ccc1O` (stereo not given), 0.08% (inactive). Regarding `CCCOc1ccc(C2C(C(=O)c3ccc(C)o3)=C(O)C(=O)N2CCCn2ccnc2)cc1` (stereo not given), the inhibition of corepressor binding was 11.4% (inactive). Take `CCOC(=O)N1CCC(=NNC(N)=O)CC1`: the inhibition of corepressor binding is 0.68% (inactive).

As to `O=C(Nc1nccs1)C1CCN(S(=O)(=O)c2ccc(Cl)c(C(F)(F)F)c2)CC1`, the inhibition of corepressor binding was 5.22% (inactive). For the compound `Cc1nc(N2CCOCC2)c2c(C)c(C(=O)Nc3ccc(C(F)(F)F)cc3)sc2n1`, the inhibition of corepressor binding was -0.86% (inactive). Next, `O=C(Oc1ccccc1)Oc1ccc2c(c1)oc(=O)c1ccccc12`: 26% (active); `COC(=O)C1=NN(c2ccccc2)C2C(=O)N(c3ccccc3OC)C(=O)C12` (stereo not given): -1.01% (inactive); `CSc1nc2c(c(=O)[nH]1)C(c1cccc(Cl)c1Cl)CC(=O)N2` (stereo not given): 5.66% (inactive).

On to `N=c1n(CCc2ccccc2)c2ccccc2n1Cc1ccccc1F`, for which the inhibition of corepressor binding is -5.83% (inactive). Turning to `CC(=O)N=c1ncn(CC(COC(C)=O)OC(C)=O)c2nc[nH]c12` (stereo not given), the inhibition of corepressor binding is 0.37% (inactive). Turning to `CCN1CCN(C(=O)C2(NC(=O)Nc3cccc(F)c3)CCCCC2)CC1`, the inhibition of corepressor binding is 2.38% (inactive). With `CC[N+](C)(CC)CCC[n+]1c(-c2ccccc2)c2cc(N)ccc2c2ccc(N)cc21` the figure was 41.5% (active).

For `C[C@@H](NC(=O)c1nc[nH]c1C(=O)N1CCN(C(=O)OC(C)(C)C)CC1)c1ccccc1`, the inhibition of corepressor binding is 0.22% (inactive). Next, `CC1(C)CC(O)C(CCC(O)c2ccccc2)C(C)(C)N1` (stereo not given): 0.53% (inactive); `CCOc1cc(NC(=S)NCCCOC)c(OCC)cc1NC(=O)c1ccco1`: 1.79% (inactive).

For the compound `O=C(COc1ccc2c3c(c(=O)oc2c1)CCCC3)NCC(O)c1ccccc1` (stereo not given), the inhibition of corepressor binding is 1.28% (inactive). With `O=C(CNCc1ccco1)Nc1cc(S(=O)(=O)N2CCOCC2)ccc1N1CCCC1` the figure was 6.04% (inactive); with `CN(Cc1ccccc1Cl)C(=O)C1CCC(=O)N(CCc2cccc(F)c2)C1` (stereo not given), -0.98% (inactive); with `O=C(COC(=O)Cc1ccc(Br)cc1)Nc1c(F)c(F)c(F)c(F)c1F`, -1.39% (inactive).

These data come from PubChem BioAssay AID2300 (The Scripps Research Institute Molecular Screening Center, 2010).
